Experimental data as given in ChEMBL document CHEMBL4699542, “Design and synthesis of novel methoxypyridine-derived gamma-secretase modulators” (Bioorg Med Chem, 2020).

Assay: Ratio of drug level in brain to plasma of transgenic Tg2576 mouse overexpressing human APP harboring K595N/M596L Swedish double mutant at 50 mg/kg, po administered via gavage for 14 consecutive days and measured after 4 hrs post last dose on day 14 by HPLC-MS/MS analysis
Type: ADME, organism-based
Settings: 336 h, time 14 day
Procedure, shortened: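 Female Tg2576 mice, 5–6 months old (n=12/dose), given 50 mg/kg by oral gavage daily for 14 days in 5% NMP/95% PEG300. Sacrificed 4 h after the day-14 dose. Plasma and brain drug levels measured by LC-MS/MS (LLOQ 1 ng/mL plasma, 5 ng/g brain). Ratio = brain/plasma.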

CCn1nc2c(c1Nc1nc(-c3ccc(-n4cnc(C)c4)c(OC)n3)cs1)CCC2
BPR: 0.374
